In ChEMBL document CHEMBL1671716, “Antimicrobial susceptibility patterns for recent clinical isolates of anaerobic bacteria in South Korea” (2010):

Columns and labels:
Type in all cases: functional
[1] = test system: Peptoniphilus asaccharolyticus; experiment: Antimicrobial activity against Peptoniphilus asaccharolyticus assessed as percent resistant isolates after 48 hrs by agar dilution method in presence of 4 ug/ml beta-lactamase inhibitor Tazobactam
Procedure, shortened: (§1)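 CLSI agar dilution on recent Korean clinical anaerobe isolates. Inoculum 10^5 CFU per spot by replicator. Plates incubated in an anaerobic chamber at 37°C for 48 h. For piperacillin plus tazobactam, tazobactam was held constant at 4 μg/ml. Resistance and susceptibility rates derived from MICs.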

Hoylesella oralis [2] = experiment: Antimicrobial activity against Prevotella oralis assessed as percent susceptible isolates after 48 hrs by agar dilution method in presence of 4 ug/ml beta-lactamase inhibitor Tazobactam
Schaalia meyeri [3] = experiment: Antimicrobial activity against Actinomyces meyeri assessed as percent resistant isolates after 48 hrs by agar dilution method in presence of 4 ug/ml beta-lactamase inhibitor Tazobactam; procedure, shortened: as §1
Eggerthella lenta = experiment: Antimicrobial activity against Eubacterium lentum assessed as percent resistant isolates after 48 hrs by agar dilution method in presence of 4 ug/ml beta-lactamase inhibitor Tazobactam; procedure, shortened: as §1
Schaalia odontolytica = experiment: Antimicrobial activity against Actinomyces odontolyticus after 48 hrs by agar dilution method in presence of 4 ug/ml beta-lactamase inhibitor Tazobactam
Procedure, shortened: (§2)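 MICs by CLSI agar dilution for piperacillin combined with tazobactam, with tazobactam held constant at 4 μg/ml. Clinical anaerobe isolates inoculated at 10^5 CFU by Steers replicator. Plates kept in an anaerobic chamber at 37°C for 48 h.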

Prevotella bivia [4] = experiment: Antimicrobial activity against Prevotella bivia assessed as percent susceptible isolates after 48 hrs by agar dilution method in presence of 4 ug/ml beta-lactamase inhibitor Tazobactam
Procedure, shortened: (§3)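 CLSI agar dilution (M11-A7); inoculum 10^5 CFU applied by replicator; plates incubated anaerobically 48 h at 37°C. For piperacillin-tazobactam, tazobactam held constant at 4 μg/ml.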

Phocaeicola vulgatus [5] = experiment: Antimicrobial activity against Bacteroides vulgatus assessed as percent resistant isolates after 48 hrs by agar dilution method in presence of 4 ug/ml beta-lactamase inhibitor Tazobactam; procedure, shortened: as §1
Clostridium perfringens [6] = experiment: Antimicrobial activity against Clostridium perfringens assessed as percent susceptible isolates after 48 hrs by agar dilution method in presence of 4 ug/ml beta-lactamase inhibitor Tazobactam; procedure, shortened: as §1
Finegoldia magna [7] = experiment: Antimicrobial activity against Finegoldia magna assessed as percent resistant isolates after 48 hrs by agar dilution method in presence of 4 ug/ml beta-lactamase inhibitor Tazobactam; procedure, shortened: as §1
Bacteroides fragilis [8] = experiment: Antimicrobial activity against Bacteroides fragilis after 48 hrs by agar dilution method in presence of 4 ug/ml beta-lactamase inhibitor Tazobactam; procedure, shortened: as §2
[9] = test system: Bacteroides thetaiotaomicron; experiment: Antimicrobial activity against Bacteroides thetaiotaomicron assessed as percent resistant isolates after 48 hrs by agar dilution method in presence of 4 ug/ml beta-lactamase inhibitor Tazobactam; procedure, shortened: as §1
Clostridium perfringens [10] = experiment: Antimicrobial activity against Clostridium perfringens after 48 hrs by agar dilution method in presence of 4 ug/ml beta-lactamase inhibitor Tazobactam
Procedure, shortened: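 Agar dilution per CLSI on Korean clinical C. perfringens isolates. Tazobactam at a fixed 4 μg/ml with piperacillin. 10^5 CFU spotted by replicator, then 48 h at 37°C in an anaerobic chamber. MIC read.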

Prevotella intermedia = experiment: Antimicrobial activity against Prevotella intermedia assessed as percent susceptible isolates after 48 hrs by agar dilution method in presence of 4 ug/ml beta-lactamase inhibitor Tazobactam; procedure, shortened: as §3
Schaalia meyeri [11] = experiment: Antimicrobial activity against Actinomyces meyeri after 48 hrs by agar dilution method in presence of 4 ug/ml beta-lactamase inhibitor Tazobactam; procedure, shortened: as §2
Actinomyces israelii [12] = experiment: Antimicrobial activity against Actinomyces israelii assessed as percent resistant isolates after 48 hrs by agar dilution method in presence of 4 ug/ml beta-lactamase inhibitor Tazobactam; procedure, shortened: as §1
Bifidobacterium sp. [13] = experiment: Antimicrobial activity against Bifidobacterium sp. after 48 hrs by agar dilution method in presence of 4 ug/ml beta-lactamase inhibitor Tazobactam; procedure, shortened: as §2
Actinomyces naeslundii = experiment: Antimicrobial activity against Actinomyces naeslundii after 48 hrs by agar dilution method in presence of 4 ug/ml beta-lactamase inhibitor Tazobactam; procedure, shortened: as §2
Finegoldia magna [14] = experiment: Antimicrobial activity against Finegoldia magna after 48 hrs by agar dilution method in presence of 4 ug/ml beta-lactamase inhibitor Tazobactam; procedure, shortened: as §3
Bacteroides caccae = experiment: Antimicrobial activity against Bacteroides caccae assessed as percent susceptible isolates after 48 hrs by agar dilution method in presence of 4 ug/ml beta-lactamase inhibitor Tazobactam
Clostridioides difficile = experiment: Antimicrobial activity against Clostridium difficile after 48 hrs by agar dilution method in presence of 4 ug/ml beta-lactamase inhibitor Tazobactam; procedure, shortened: as §3
Actinomyces israelii [15] = experiment: Antimicrobial activity against Actinomyces israelii after 48 hrs by agar dilution method in presence of 4 ug/ml beta-lactamase inhibitor Tazobactam; procedure, shortened: as §2
Bacteroides fragilis [16] = experiment: Antimicrobial activity against Bacteroides fragilis assessed as percent resistant isolates after 48 hrs by agar dilution method in presence of 4 ug/ml beta-lactamase inhibitor Tazobactam; procedure, shortened: as §1
[17] = test system: Parabacteroides distasonis; experiment: Antimicrobial activity against Bacteroides distasonis assessed as percent susceptible isolates after 48 hrs by agar dilution method in presence of 4 ug/ml beta-lactamase inhibitor Tazobactam
Bacteroides ovatus = experiment: Antimicrobial activity against Bacteroides ovatus assessed as percent susceptible isolates after 48 hrs by agar dilution method in presence of 4 ug/ml beta-lactamase inhibitor Tazobactam
Prevotella bivia [18] = experiment: Antimicrobial activity against Prevotella bivia after 48 hrs by agar dilution method in presence of 4 ug/ml beta-lactamase inhibitor Tazobactam; procedure, shortened: as §3
Bifidobacterium sp. [19] = experiment: Antimicrobial activity against Bifidobacterium sp. assessed as percent resistant isolates after 48 hrs by agar dilution method in presence of 4 ug/ml beta-lactamase inhibitor Tazobactam; procedure, shortened: as §1
Prevotella bivia [20] = experiment: Antimicrobial activity against Prevotella bivia assessed as percent resistant isolates after 48 hrs by agar dilution method in presence of 4 ug/ml beta-lactamase inhibitor Tazobactam; procedure, shortened: as §1
Fusobacterium necrogenes = experiment: Antimicrobial activity against Fusobacterium necrogenes after 48 hrs by agar dilution method in presence of 4 ug/ml beta-lactamase inhibitor Tazobactam; procedure, shortened: as §3
[21] = test system: Bacteroides thetaiotaomicron; experiment: Antimicrobial activity against Bacteroides thetaiotaomicron after 48 hrs by agar dilution method in presence of 4 ug/ml beta-lactamase inhibitor Tazobactam; procedure, shortened: as §2
Phocaeicola vulgatus [22] = experiment: Antimicrobial activity against Bacteroides vulgatus after 48 hrs by agar dilution method in presence of 4 ug/ml beta-lactamase inhibitor Tazobactam; procedure, shortened: as §2
Anaerococcus prevotii = experiment: Antimicrobial activity against Anaerococcus prevotii after 48 hrs by agar dilution method in presence of 4 ug/ml beta-lactamase inhibitor Tazobactam; procedure, shortened: as §2
[23] = test system: Peptoniphilus asaccharolyticus; experiment: Antimicrobial activity against Peptoniphilus asaccharolyticus after 48 hrs by agar dilution method in presence of 4 ug/ml beta-lactamase inhibitor Tazobactam; procedure, shortened: as §3
Hoylesella oralis [24] = experiment: Antimicrobial activity against Prevotella oralis after 48 hrs by agar dilution method in presence of 4 ug/ml beta-lactamase inhibitor Tazobactam; procedure, shortened: as §3

## CCN1CCN(C(=O)N[C@@H](C(=O)N[C@@H]2C(=O)N3[C@@H]2SC(C)(C)[C@@H]3C(=O)O)c2ccccc2)C(=O)C1=O [PIPERACILLIN]
[1]
  Activity: 0%
Hoylesella oralis [2]
  Activity: 100%
Schaalia meyeri [3]
  Activity: 0%
Eggerthella lenta
  Activity: 0%
Schaalia odontolytica
  MIC50: 0.5 µg/mL
  MIC90: 8 µg/mL
Prevotella bivia [4]
  Activity: 100%
Phocaeicola vulgatus [5]
  Activity: 7%
Clostridium perfringens [6]
  Activity: 100%
Finegoldia magna [7]
  Activity: 0%
Bacteroides fragilis [8]
  MIC50: 1 µg/mL
  MIC90: 4 µg/mL
[9]
  Activity: 7%
Clostridium perfringens [10]
  MIC50: 0.25 µg/mL
  MIC90: 0.5 µg/mL
Prevotella intermedia
  Activity: 100%
Schaalia meyeri [11]
  MIC50: 0.5 µg/mL
  MIC90: 8 µg/mL
Actinomyces israelii [12]
  Activity: 0%
Bifidobacterium sp. [13]
  MIC50: 0.5 µg/mL
  MIC90: 8 µg/mL
Actinomyces naeslundii
  MIC50: 0.5 µg/mL
  MIC90: 8 µg/mL
Finegoldia magna [14]
  MIC50: 0.06 µg/mL
  MIC90: 0.125 µg/mL
Bacteroides caccae
  Activity: 89%
Clostridioides difficile
  MIC50: 4 µg/mL
  MIC90: 8 µg/mL
Actinomyces israelii [15]
  MIC50: 0.5 µg/mL
  MIC90: 8 µg/mL
Bacteroides fragilis [16]
  Activity: 2%
[17]
  Activity: 89%
Bacteroides ovatus
  Activity: 89%
Prevotella bivia [18]
  MIC50: ≤ 0.03 µg/mL
  MIC90: 4 µg/mL
Bifidobacterium sp. [19]
  Activity: 0%
Prevotella bivia [20]
  Activity: 0%
Fusobacterium necrogenes
  MIC: 0.03 µg/mL
[21]
  MIC50: 8 µg/mL
  MIC90: 64 µg/mL
Phocaeicola vulgatus [22]
  MIC50: 8 µg/mL
  MIC90: 64 µg/mL
Anaerococcus prevotii
  MIC50: 0.125 µg/mL
  MIC90: 0.125 µg/mL
[23]
  MIC50: ≤ 0.03 µg/mL
  MIC90: 0.06 µg/mL
Hoylesella oralis [24]
  MIC50: ≤ 0.03 µg/mL
  MIC90: 4 µg/mL
